Compound activity (PubChem)
FGF22 binding – binders of recombinant human FGF22 by thermal shift | SYPRO orange fluorescence; percent of sucrose octasulfate shift, DMSO zero | AID 651658 | 340,000 compounds, 1.5% hits | activity (Tm shift, normalised), % at 9.99 µM | Q9HCT0;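 active = mean Tm shift, scaled 0 neutral to 100 positive control, at about 1.3% or above, every replicate too, limit read from the data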
Target sequence (Q9HCT0 whole entry, looked up): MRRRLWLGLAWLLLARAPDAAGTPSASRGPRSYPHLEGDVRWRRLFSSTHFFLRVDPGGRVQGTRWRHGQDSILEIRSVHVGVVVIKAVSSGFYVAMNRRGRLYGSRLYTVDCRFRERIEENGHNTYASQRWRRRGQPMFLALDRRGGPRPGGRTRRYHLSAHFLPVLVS
Vif inh – blocks HIV Vif function; HEK293T cells, Vif self-association by quenched fluorescence, imaging, 24 h; inhibition, % at 7.49 µM; 340,000 compounds, 0.35% hits; AID 602346; in the data active = inhibition above about 50%, passing the limit was not always enough
PGC1a acetyl inh – lowers PGC1a acetylation signal in U2OS cells | AlphaScreen anti-acetyl-lysine; with virally co-expressed GCN5 acetyltransferase | inhibition, % at 15.6 µM | 350,000 compounds, 0.17% hits;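 active = every replicate shows inhibition of at least 40%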
PglD DTNB – PglD (C. jejuni) enzyme inhibition; inhibition, % at 12.5 µM; AID 602405; purified PglD enzyme, DTNB colorimetric CoA detection; 360,000 compounds, 0.098% hits; in the data active = inhibition above about 16%, passing the limit was not always enough
Ecoli rRNA inh – inhibits bacterial ribosomal RNA function over humanized ribosomes | E. coli WT GFP vs humanized-ribosome RFP mutants, fluorescence, 24 h; stronger effect = lower value; DMSO median 0, no signal -100 | GFP signal change (wild-type ribosome), % (no concentration beside the values) | 350,000 compounds, 1.6% hits | AID 720706;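 active = significant combined selectivity score with lowered wild-type GFP, culture density cut under 30%, mutant RFP and density less affected; inactive = any of these conditions unmet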
Cneo AK release – Cryptococcus neoformans lysis via adenylate kinase release | C. neoformans lysis, adenylate kinase release luminescence, 4 h; normalised: neutral wells 0, clomiphene wells 100 | lysis activity, % at 15 µM | 360,000 compounds, 0.2% hits | AID 651654;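 active = mean lysis activity across replicates of at least 80%, whatever share of replicates individually reach that level; inactive = mean lysis activity below 80%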
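Material – log-phase Cryptococcus neoformans yeast cells · Input – 5 × 10^6 yeast cells/mL · Medium – fresh YPD growth medium · Doses – single compound concentration per well · Timing – static 4 h at 37 °C with compound, 1 h detection · Detection – adenylate kinase release luminescence · Read-out – signal increase indicating cell lysis · Control set – Clomiphene as positive lysis control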
A number is an active result; - = inactive; ? = inconclusive; . = not tested or not shown. Rows were chosen to be rich in hits. Some 2.9% of all compounds tested hit in one or more screens of this group.

SMILES	FGF22 binding	Vif inh	PGC1a acetyl inh	PglD DTNB	Ecoli rRNA inh	Cneo AK release
COc1ccc(NC(=O)N2CCCCN3[C@@H](CO)[C@@H](c4ccc(-c5ccccc5C)cc4)[C@@H]3C2)cc1	-	.	-	-	-	-
Cc1ccc(SCCNC(=O)/C=C/c2ccc(Cl)cc2)cc1	.	-	.	.	.	.
COc1ccc(C(=O)N2CCC(NC(=O)C(Cc3ccccc3OC)NC(C)=O)CC2)cc1 (stereo not drawn)	-	-	.	-	-	-
CCc1ccc(N2CC(C(=O)OCC(=O)NC3CC3)CC2=O)cc1 (stereo not drawn)	.	-	-	-	-	-
C[C@@H]1CN([C@@H](C)CO)C(=O)c2cccc(NC(=O)c3ccncc3)c2O[C@@H]1CN(C)C(=O)NC1CCCCC1	-	.	-	-	-	-
Cc1nnc(SCc2cc([N+](=O)[O-])cc3c2OCOC3)n(N)c1=O	43	-	-	.	-	.
CCn1c2ccccc2c2cc(/C=N/n3c(-c4cc(C)[nH]n4)n[nH]c3=S)ccc21	-	-	?	.	-31	.
CN(CCCC(=O)Nc1ccc(Br)cc1F)S(=O)(=O)c1ccccc1	-	-	-	-	-22	-
CC(OC(=O)c1c[nH]c2ccccc12)C(=O)N1CCCC1 (stereo not drawn)	-	64	-	-	-	-
Cc1ccc(S(=O)(=O)N(C)C[C@@H]2OCCCC[C@H](C)Oc3ccc(N(C)C)cc3C(=O)N([C@@H](C)CO)C[C@@H]2C)cc1	-	.	-	-	-	-
COc1ccc(NC(=O)Nc2ccc3c(c2)C(=O)N([C@@H](C)CO)C[C@@H](C)[C@@H](CN(C)S(=O)(=O)c2ccc(F)cc2)OCCCC[C@@H](C)O3)cc1	-	.	-	-	-	-
O=C(O)/C=C/C(=O)Nc1ccc(C(=O)c2ccccc2)cc1	-	-	-	.	-	.
O=C(NCc1ccccc1)c1ccc(Cl)c(NC2=NC3CS(=O)(=O)CC3S2)c1 (stereo not drawn)	-	60	.	-	-	-
C[C@@H]1CCCCO[C@@H](CN(C)C(=O)CCCN(C)C)[C@@H](C)CN([C@@H](C)CO)C(=O)c2cc(NC(=O)C3CCCCC3)ccc2O1	-	.	-	-	-	-
C/C=C/c1ccc2c(c1)O[C@H](CN(C)C(=O)CC)[C@H](C)CN([C@H](C)CO)S2(=O)=O	-	.	-	-	-	-
CC(C)n1nnnc1C1c2ccccc2C(=O)N1CCc1c[nH]c2ccccc12 (stereo not drawn)	-	.	.	.	-30	.
CC(C)(C)C(=O)N1CCN(CCN2C(=O)c3cccc4cccc(c34)C2=O)CC1	-	-	-	-	-	-
Nc1ncncc1-c1ccc(Cl)cc1	-	-	-	-	-21.6	-
CC1CC(CC(=O)Nc2nc(-c3ccccc3)cs2)C(=O)O1 (stereo not drawn)	-	-	-	-	-24.1	-
CCCN1C(=O)/C(=C/c2ccc(N3CCOCC3)cc2)NC1=S	-	-	-	.	-	.
O=CNc1ccc2c3c(cccc13)-c1ccccc1-2	45	56	-	-	-	-
CC=Cc1ccc2n(c1=O)C[C@H]1[C@H](CO)[C@@H](C(=O)N[C@@H](C)c3ccccc3)[C@@H]2N1CC (mixture of isomers)	-	.	.	-	-	-
CC(=NNc1nc2ccccc2o1)c1cc2ccccc2cn1	-	-	.	.	-22	.
CCOC(=O)C1(CC2CC2)CCN(Cc2cn[nH]c2-c2cccc(F)c2)CC1	44.1	-	.	.	-	.
Cc1ccc(-c2nnc(N3CCN(C(=O)COc4cccc(C)c4)CC3)c3ccccc23)cc1	-	-	.	.	-33	.
SMILES	FGF22 binding	Vif inh	PGC1a acetyl inh	PglD DTNB	Ecoli rRNA inh	Cneo AK release
CO[C@H]1CN(C)C(=O)c2cc(NS(=O)(=O)CC(F)(F)F)ccc2OC[C@@H](C)N(Cc2cccnc2)C[C@@H]1C	-	.	-	-	-	88
c1ccc(CSc2nnc(Cc3ccccc3)o2)cc1	-	-	.	.	-31.3	.
C[C@H](CO)N1C[C@H](C)[C@H](CN(C)C(=O)Cc2ccccc2)Oc2cc(-c3ccccc3)ccc2S1(=O)=O	-	.	-	-	-	-
COc1cc(C(=O)N/N=C(\Cc2ncc[nH]2)c2ccccc2)cc(OC)c1OC	-	-	-	.	-32	.
Cc1cc(C(=O)Nc2ccc3c(c2)C(=O)N(C)[C@H]2CC[C@@H](CC(=O)N[C@@H](C)c4ccccc4)O[C@H]2CO3)no1	.	.	-	-	-	100
O=C(c1cc(Br)ccc1Cl)N1CCN(c2ccccn2)CC1	-	-	-	-	-	135
O=c1c2ccc([N+](=O)[O-])cc2ncn1CCOc1cccc(Br)c1	43	-	-	.	-	.
CCCN1C[C@@H](C)[C@H](OC)CN(C)C(=O)c2cc(NC(=O)NC3CCCC3)ccc2OC[C@@H]1C	.	.	.	.	-	.
CCC(=O)Nc1ccc2c(c1)C(=O)N(C)[C@H]1CC[C@@H](CC(=O)NCCc3ccncc3)O[C@@H]1CO2	-	.	-	-	-	-
CCC(=O)N1[C@@H](CO)[C@@H](c2ccccc2)[C@@H]1CN(CC)C(=O)NC1CCCC1	-	.	-	-	-	-
C/C=C(/C)C(=O)O[C@@H]1c2cc(OC)c(OC)c(OC)c2-c2c(cc3c(c2OC)OCO3)C[C@H](C)[C@]1(C)O	-	-	-	-	-	-
O=C(O)CCS(=O)(=O)Cc1ccccc1Cl	-	-	-	-	-	-
Cc1ccc(CNc2ccc3c(c2)OCO3)cc1	.	63	-	-	.	-
Cc1cc(C)c2c(=O)[nH]c(SCC(=O)c3ccc(C)c(C)c3)nc2n1	44	-	.	.	-	.
CN(C)S(=O)(=O)c1ccc(N=Cc2c(C(F)(F)F)[nH][nH]c2=O)cc1	43.6	-	.	-	-	-
C=CCNc1nc(Cl)nc(Nc2ccc(OC)cc2OC)n1	43	-	-	-	-	-
CCOP(=O)(O)c1cccc(OCCOCCOc2cccc(P(=O)(O)OCC)c2)c1	44	-	.	-	-	-
CN(C)C(=O)[C@@H]1[C@@H](CO)[C@@H]2Cn3c(ccc(-c4ccccc4F)c3=O)[C@H]1N2C(=O)c1ccccc1	-	.	.	-	-	-
Cc1cc(=O)oc2cc(OC(=O)c3cncc(Br)c3)ccc12	44	-	.	.	-	.
COc1ccc(NC(=O)[C@H](Cc2c[nH]c3ccccc23)NC(=O)[C@@H]2Cc3ccccc3CN2)cc1	-	-	63	-	.	-
C[C@@H]1CN([C@@H](C)CO)C(=O)Cc2cc(NC(=O)c3ccncc3)ccc2O[C@H]1CN(C)Cc1ccc(Oc2ccccc2)cc1	-	.	-	-	-	-
O=C(NC1CCCCC1)NC12CC3CC(CC(C3)C1)C2	-	-	.	-	-	-
O=C(CSc1ccc(-c2ccc(Cl)cc2)nn1)N1CCCc2ccccc21	-	-	-	-	-	-
COCC(=O)N(C)C[C@@H]1Oc2ncc(C#Cc3ccc(OC)cc3)cc2C(=O)N([C@H](C)CO)C[C@@H]1C	-	.	-	-	-	-
O=C(Cc1ccccn1)NCC[C@H]1CC[C@H](NC(=O)CN2CCOCC2)[C@H](CO)O1	-	.	-	-	-	-
